Assay outcomes as filed in PubChem BioAssay.
Hits are enriched below; roughly 1.1% of the tested compounds scored in any of these assays.
CAL PDZ FP-1: CAL PDZ (human) peptide binding inhibition; purified CAL PDZ, TMR-peptide fluorescence polarization, 1 h; inhibition, % at 24.9 µM; 300,000 compounds, 0.92% hits; AID 602252;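 active means mean inhibition of at least 30% with at least half of replicates also reaching 30%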;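 further: 0% = DMSO neutral control and 100% = excess unlabeled competitor peptide PRC23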
ERp5 inh: ERp5 (human) disulfide isomerase inhibition; 350,000 compounds, 0.05% hits; Q15084; ERp5 insulin aggregation, absorbance 650 nm, 90 min; inhibition, % at 9.99 µM;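 active means mean replicate inhibition above about 25%, with every replicate also reaching it, limit read from the data, passing the limit was not always enough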
CAL PDZ FP-2: inhibitors of human CAL PDZ peptide binding. Q9HD26. purified CAL PDZ, TMR-peptide fluorescence polarization, 1 h. inhibition, % at 20 µM. 330,000 compounds, 0.02% hits;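 active means highest replicate inhibition of at least 40%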;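 further: plate controls were DMSO neutral control wells for no effect and unlabeled competitor peptide control wells for full effect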
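Control set: unlabelled peptide and DMSO controls / Material: purified CerCALP PDZ construct / Timing: 1 h incubation at room temperature before polarization reading / Doses: 20 µM, one dose / Detection: fluorescence polarization (mP)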
ERAP1 HTS inh: ERAP1 (human) enzyme inhibition; inhibition, % at 10.7 µM; 340,000 compounds, 0.15% hits; recombinant ERAP1, Leu-AMC fluorescence, 60 min; Q9NZ08;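 active means mean replicate inhibition of at least 30%, or all replicates individually reaching that 30% level; inactive means mean below 30% and not every replicate reaching it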;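 further: 0% = neutral control wells and 100% = L-leucinethiol positive control wells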
Target sequence (Q9NZ08 whole entry, looked up): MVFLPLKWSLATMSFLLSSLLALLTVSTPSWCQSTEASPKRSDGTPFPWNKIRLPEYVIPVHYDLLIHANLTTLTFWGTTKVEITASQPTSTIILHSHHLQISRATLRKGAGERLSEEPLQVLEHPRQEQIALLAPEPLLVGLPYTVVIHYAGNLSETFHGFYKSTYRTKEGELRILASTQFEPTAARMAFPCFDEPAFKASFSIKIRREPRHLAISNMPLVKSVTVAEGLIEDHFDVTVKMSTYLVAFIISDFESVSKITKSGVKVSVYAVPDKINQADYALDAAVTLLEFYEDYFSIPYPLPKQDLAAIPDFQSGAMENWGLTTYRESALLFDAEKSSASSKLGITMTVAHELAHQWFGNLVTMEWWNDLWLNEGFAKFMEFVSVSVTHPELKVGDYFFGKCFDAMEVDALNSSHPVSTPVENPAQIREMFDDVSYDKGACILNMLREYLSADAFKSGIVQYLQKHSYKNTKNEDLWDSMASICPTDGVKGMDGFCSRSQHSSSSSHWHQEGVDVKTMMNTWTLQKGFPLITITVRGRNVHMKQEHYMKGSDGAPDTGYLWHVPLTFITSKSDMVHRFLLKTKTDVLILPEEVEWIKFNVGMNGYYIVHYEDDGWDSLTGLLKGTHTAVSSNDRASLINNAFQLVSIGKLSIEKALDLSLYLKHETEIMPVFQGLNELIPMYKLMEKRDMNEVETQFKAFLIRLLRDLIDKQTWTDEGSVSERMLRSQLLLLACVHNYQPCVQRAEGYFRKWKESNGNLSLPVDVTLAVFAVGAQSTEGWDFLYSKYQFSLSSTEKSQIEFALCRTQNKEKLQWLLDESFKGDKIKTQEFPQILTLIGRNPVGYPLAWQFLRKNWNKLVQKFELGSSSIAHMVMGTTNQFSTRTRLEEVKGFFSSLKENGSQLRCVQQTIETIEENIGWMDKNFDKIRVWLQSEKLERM
Rin1 Abl inh: inhibitors of human Rin1-Abl protein interaction. 360,000 compounds, 0.4% hits. inhibition, % at 7.35 µM. TR-FRET Rin1/Abl binding, biochemical. AID 588664; in the data active means inhibition above about 5%, passing the limit was not always enough
PDI turbidity: PDI (human) enzyme inhibition; PDI insulin aggregation turbidity, A650, 90 min; AID 588391; 350,000 compounds, 0.052% hits; inhibition, % at 10 µM;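 active means mean inhibition across replicates of 30% or more, whatever share of single replicates reach that level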
Rin1 Abl conf: Rin1-Abl interaction inhibition confirmation; shares compounds with Rin1 Abl inh; TR-FRET Rin1-Abl binding, purified proteins; inhibition, % at 7.35 µM; 1,300 compounds, 49% hits; AID 602124
GFP quench: quenches GFP fluorescence, counter-screen for Rin1-Abl inhibitors. shares compounds with Rin1 Abl inh. inhibitors/quenchers counterscreen. inhibition, % at 6.75 µM. 1,300 compounds, 8.5% hits;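 further: ABL1-eGFP fusion protein alone without its partner RIN1-SBP; 0% = protein with vehicle and 100% = wells lacking protein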
GFP quench DR: quenches GFP in dose response, Rin1-Abl counter-screen. GFP fluorescence interference/quenching counterscreen. IC50, µM. 230 tested, under 10 active. shares compounds with Rin1 Abl inh; call rule not given here;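 further: ABL1-eGFP fusion protein alone without its RIN1 binding partner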
* marks the source's active call; other numbers are inactive results. Unless noted, no stated cut-off is given here; in the data, active means inhibition above about 6.5%; inactive means the rest.

Results for CC(=O)Nc1ccc(Nc2nnc(-c3ccc(C)c(S(N)(=O)=O)c3)c3ccccc23)cc1 ?
CAL PDZ FP-1: 1; ERp5 inh: 3; CAL PDZ FP-2: 1; ERAP1 HTS inh: 3; Rin1 Abl inh: -3; PDI turbidity: -3

How did O=c1cc(-c2ccc(O)c(O)c2)oc2cc(O)c(C3OC(CO)C(O)C(O)C3O)c(O)c12 (centres undefined) do in these assays?
CAL PDZ FP-1: 2; ERp5 inh: 2; CAL PDZ FP-2: -1; Rin1 Abl inh: 27*; Rin1 Abl conf: 33*; GFP quench: 8.9*

What do the screens show for `CC(=O)NC1=NN(C(C)=O)C(C)(c2ccco2)S1` (centres undefined)?
CAL PDZ FP-1: -3; ERp5 inh: -1; CAL PDZ FP-2: 0; ERAP1 HTS inh: 2; Rin1 Abl inh: 8.7*; PDI turbidity: 4; Rin1 Abl conf: -3; GFP quench: 1

What do the screens show for `COc1ccc(CNC(=O)COC(=O)CCCOc2ccc(Cl)cc2Cl)cc1OC`?
CAL PDZ FP-1: -2; CAL PDZ FP-2: -1; Rin1 Abl inh: 10*; PDI turbidity: 5; Rin1 Abl conf: -1; GFP quench: 1

Results for CCc1ccc(C(=O)CSc2nnc(C3CC3)n2C2CC2)cc1 ?
CAL PDZ FP-1: -7; ERp5 inh: 4; CAL PDZ FP-2: -1; ERAP1 HTS inh: -2; Rin1 Abl inh: 1; PDI turbidity: 10

How did OCC1OC(n2cnc3c(NCc4ccccc4O)ncnc32)C(O)C1O (centres undefined) do in these assays?
CAL PDZ FP-1: -4; ERp5 inh: 7; CAL PDZ FP-2: -3; ERAP1 HTS inh: -8; Rin1 Abl inh: 20*; PDI turbidity: 4; Rin1 Abl conf: 17*; GFP quench: -1; GFP quench DR: >67

Results for Cc1ccc(S(=O)(=O)N[C@H]2CC[C@@H](CC(=O)NC3CCCCC3)O[C@H]2CO)cc1 ?
ERp5 inh: 2; ERAP1 HTS inh: 1

How did OCC[C@@H]1C[C@@H](O)[C@H](O)[C@@]2(Cc3ccccc3CO2)O1 do in these assays?
CAL PDZ FP-1: 1; ERp5 inh: -4; CAL PDZ FP-2: 0; ERAP1 HTS inh: -2; Rin1 Abl inh: 8.9*; PDI turbidity: 7; Rin1 Abl conf: -2; GFP quench: -1

What do the screens show for `COc1ccc(CNC(=O)C2(C)Cc3c(-c4cccc(C(N)=O)c4)ccnc3O2)cc1OC` (centres undefined)?
ERp5 inh: -3; ERAP1 HTS inh: 0; Rin1 Abl inh: 11*; PDI turbidity: 1; Rin1 Abl conf: 7.2*; GFP quench: 0

What do the screens show for `CCOC(=O)C1CCCN(C(=O)c2cn(C)c(=O)c3cc(OC)c(OC)cc23)C1` (centres undefined)?
CAL PDZ FP-1: 6; CAL PDZ FP-2: -1; Rin1 Abl inh: 25*; PDI turbidity: -3; Rin1 Abl conf: 32*; GFP quench: 0; GFP quench DR: >68

How did Cc1cc(C)c(S(=O)(=O)NCCSCc2ccco2)c(C)c1 do in these assays?
CAL PDZ FP-1: -4; ERp5 inh: 15; CAL PDZ FP-2: -1; ERAP1 HTS inh: -2; Rin1 Abl inh: 8.5*; PDI turbidity: 10; Rin1 Abl conf: -1; GFP quench: 0

What do the screens show for `O=C(Cc1ccc(NC(=O)C2CCN(C(=O)C3CCC3)CC2)cc1)Nc1ccc(C(=O)N2CCOCC2)cc1`?
CAL PDZ FP-1: 0; ERp5 inh: -5; CAL PDZ FP-2: 0; ERAP1 HTS inh: -3; Rin1 Abl inh: 23*; PDI turbidity: -4; Rin1 Abl conf: 21*; GFP quench: 0; GFP quench DR: >67

Results for COc1ccccc1-c1cccc(-c2nc(C(=O)Nc3nccs3)cc3c2[C@H](CCO)N(C(=O)CC2CC2)C3)c1 ?
ERp5 inh: -1; ERAP1 HTS inh: -1

What do the screens show for `C#CCOCCOCCOCCNc1nc(N2CCN(C(=O)CCCCCCCCCCNC(=O)[C@H](CCCCN)n3cc(CCO)nn3)CC2)nc(N2CCN(C(=O)CCCCCCCCCCNC(=O)[C@H](CCCCN)n3cc(CCO)nn3)CC2)n1`?
CAL PDZ FP-1: -1; CAL PDZ FP-2: -1; Rin1 Abl inh: 19*; PDI turbidity: 5; Rin1 Abl conf: 20*; GFP quench: 1

How did CCOC(=O)N(C)C[C@H]1OCc2ccccc2-c2c(n(C)c3ccccc23)C(=O)N([C@H](C)CO)C[C@H]1C do in these assays?
ERp5 inh: -4; ERAP1 HTS inh: 0

How did COc1ccc(CN2C[C@@H](CO)O[C@@H](n3cnc4c(NC5CCC5)ncnc43)C2)cc1 do in these assays?
ERp5 inh: 2; ERAP1 HTS inh: 0; Rin1 Abl inh: 12*; PDI turbidity: 2; Rin1 Abl conf: 11*; GFP quench: 0

How did CCc1oc(C(=O)O)cc1CN(CC)CC do in these assays?
CAL PDZ FP-1: -3; ERp5 inh: -5; CAL PDZ FP-2: 1; ERAP1 HTS inh: 1; Rin1 Abl inh: 5; PDI turbidity: 3

How did C[C@@H]1CN([C@H](C)CO)C(=O)c2cccc(NC(=O)c3ccncc3)c2O[C@H]1CN(C)S(=O)(=O)c1cn(C)cn1 do in these assays?
ERp5 inh: -1; ERAP1 HTS inh: 2

Results for COc1ccc(CN(C)C[C@@H]2Oc3ccc(NC(=O)CCC(F)(F)F)cc3C(=O)N([C@@H](C)CO)C[C@H]2C)cc1 ?
ERp5 inh: 7; ERAP1 HTS inh: 2

What do the screens show for `COc1ccc(S(=O)(=O)Nc2ccc3c(c2)C(=O)N([C@@H](C)CO)C[C@@H](C)[C@@H](CN(C)C)OCCCC[C@H](C)O3)cc1`?
ERp5 inh: 0; ERAP1 HTS inh: 2

Results for Cc1nn(C(C)(C)C)c(NC(=O)c2ccccc2)c1C#N ?
CAL PDZ FP-1: -1; ERp5 inh: 2; CAL PDZ FP-2: -4; ERAP1 HTS inh: 1; Rin1 Abl inh: 0; PDI turbidity: 4

Results for Cc1ccc(C(=O)NCCn2c(N)c(C#N)c3nc4ccccc4nc32)cc1 ?
CAL PDZ FP-1: 1; CAL PDZ FP-2: -3; Rin1 Abl inh: -2; PDI turbidity: 0

What do the screens show for `Cc1ccc(-c2nnc(N3CCN(C(=O)c4cccs4)CC3)c3ccccc23)cc1`?
CAL PDZ FP-1: -7; ERp5 inh: 2; CAL PDZ FP-2: -1; ERAP1 HTS inh: -2; Rin1 Abl inh: 6.3*; PDI turbidity: 2; Rin1 Abl conf: 3; GFP quench: -1
